# Results reported in PMC2795045 (Chemico-biological interactions, 2010).
# Where two headings read alike, the source gives them in different places.
# Assays:
# [1] = system: XLK-WG cells; experiment: CYP1A6/CYP1A7 mRNA induction in XLK-WG cells by quantitative RT-PCR; format: cell-based, Xenopus laevis
# [2] = system: CYP1A; experiment: CYP1A activity; format: cell-based, Xenopus laevis; conditions: Xenopus laevis
# [3] = system: XLK-WG cells; experiment: CYP1A activity; format: cell-based, Xenopus laevis; conditions: XLK-WG cells, at the concentration of maximum response
# [4] = system: CYP1A1; experiment: CYP1A1 mRNA induction in Hepa1c1c7 cells by quantitative RT-PCR; format: cell-based, mouse; conditions: mouse, EC50 for CYP1A1 mRNA induction, 3 hours exposure, qRT-PCR, ± SE
# [5] = system: Hepa1c1c7 cells; experiment: as above; format: cell-based, mouse; conditions: read-out: EC50 for CYP1A1 mRNA induction, 3 hours exposure, qRT-PCR, ± SE
# [6] = system: Hepa1c1c7 cells; experiment: CYP1A activity; format: cell-based, mouse; conditions: for maximum EROD activity in Hepa1c1c7 cells relative to XLK-WG cells / maximum EROD activity induced: 3 hour treatment; for maximum EROD activity induced: ± SE
# [7] = system: CYP1A6 (Xl.1692) mRNA; experiment: Affymetrix expression microarray of XLK-WG cells; format: cell-based, Xenopus laevis; conditions: Xenopus laevis
# [8] = system: CYP1A7 (Xl.1220) mRNA; experiment: Affymetrix expression microarray of XLK-WG cells; format: cell-based, Xenopus laevis; conditions: Xenopus laevis
# [9] = system: XLK-WG cells; experiment: Affymetrix expression microarray of XLK-WG cells; format: cell-based, Xenopus laevis; conditions: for Genes altered ≥ 2-fold: Induced / Genes altered ≥ 2-fold: Repressed / Genes altered (p ≤ 0.01): Induced / Genes altered (p ≤ 0.01): Repressed: 3 hours, number of genes; for Genes altered (p ≤ 0.01): Induced / Genes altered (p ≤ 0.01): Repressed: no two-fold cutoff; for fold induction at 0.1 µM: Xenopus laevis, 3 h
# [10] = system: CYP1A6 (Xl.1692) mRNA; experiment: qRT-PCR of selected altered transcripts in XLK-WG cells; format: cell-based, Xenopus laevis; conditions: Xenopus laevis
# [11] = system: CYP1A7 (Xl.1220) mRNA; experiment: as above; format: cell-based, Xenopus laevis; conditions: Xenopus laevis
# [12] = system: XLK-WG cells; experiment: as above; format: cell-based, Xenopus laevis; conditions: XLK-WG cells, relative to vehicle-treated control; for Xl.14954 (similar to voltage-gated potassium channel subunit MiRP4.1) fold induction, qRT-PCR: table row r10; for Xl.14954 fold induction, qRT-PCR: table row r16
# [13] = system: CYP1A; experiment: CYP1A activity; format: cell-based, mouse; conditions: mouse
# [14] = system: XLK-WG cells; experiment: Semi-quantitative RT-PCR of AHR pathway transcripts in XLK-WG cells; format: cell-based, Xenopus laevis; conditions: 100 nM TCDD, 24 hours
# Outline: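 XLK-WG cells were kept in the dark at 29 °C and 5% CO2 in RPMI-1640 with 20% FBS, then grown to near confluence. They were exposed for 24 h to 100 nM TCDD or DMSO vehicle (0.25% final). Total RNA was column-extracted, and RT-PCR covered CYP1A6, CYP1A7, AHR1α, AHR1β, ARNT1 and ARNT2. Cycling was 95 °C/1 min; 43 cycles of […], 50 °C/30 sec, 72 °C/60 sec; then 72 °C/7 min. A no-RT control was included.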
# [15] = read-out: Hypothetical protein MCG81225 (similar to Zn-finger protein 410; Xl.16594) fold induction, Microarray
smiles,measurement,setting,value
"O=Cc1c2[nH]c3ccccc3c2cc2[nH]c3ccccc3c12 [FICZ, 6-formylindolo[3,2-b]carbazole]",CYP1A6/7 mRNA quantities after 3 hours exposure relative to 24 hours exposure,[1],up to 5 fold
same,CYP1A7 mRNA induction after 3 hours relative to after 24 hours,[1]; highest dosage of FICZ,5 fold
same,EC50,"[2]; EC50 of induced CYP1A activity (EROD), XLK-WG cells, 3 hour exposure, ± SE",0.56 ± 0.15 nM
same,rise of induced CYP1A activity with 24 hours versus 3 hour exposure,[3],more than 20 fold
same,EC50,[4],~0.06 nM
same,EC50,[5],0.07 ± 0.02 nM
same,maximum EROD activity in Hepa1c1c7 cells relative to XLK-WG cells,[6],~ 20 fold
same,EROD EC50 after 24 hours relative to EC50 after 3 hours,[6]; Hepa1c1c7 cells,~ 50 fold
same,maximum EROD activity induced,[6]; Hepa1c1c7 cells,8.83 ± 2.72 pmol • mg protein^−1 • min^−1
same,fold induction at 0.1 µM,[7],2.1
same,fold induction at 0.1 µM,[8],16.1
same,number of transcripts with altered expression in excess of TCDD,"[9]; XLK-WG cells, 100 nM",105
same,Genes altered ≥ 2-fold: Induced,"[9]; XLK-WG cells, 100 nM",24
same,Genes altered ≥ 2-fold: Repressed,"[9]; XLK-WG cells, 100 nM",2
same,Genes altered (p ≤ 0.01): Induced,"[9]; XLK-WG cells, 100 nM",113
same,Genes altered (p ≤ 0.01): Repressed,"[9]; XLK-WG cells, 100 nM",35
same,fold induction at 0.1 µM,[9]; [15],1.3
same,fold induction at 0.1 µM,"[9]; read-out: KCNE5.1: voltage-gated potassium channel subunit MiRP4.1 (Xl.16370) fold induction, Microarray",2
same,fold induction at 0.1 µM,"[9]; read-out: MGC52735:similar to gap-jct protein alpha-7 (Xl.3337) fold induction, Microarray",5.2
same,fold induction at 0.1 µM,"[9]; read-out: MGC85390 (Xl.23887; similar to RAB 40B, RAS oncogene family) fold induction, Microarray",2.1
same,fold induction at 0.1 µM,"[9]; read-out: Peripheral Myelin protein 22 (Xl.11939/Xl.14729) fold induction, Microarray",2.2
same,fold induction at 0.1 µM,"[9]; read-out: SYNE 1 (Xl. 14119) fold induction, Microarray",6.7
same,fold induction at 0.1 µM,"[9]; read-out: Xl.13754 (similar to C219-reactive peptide) fold induction, Microarray",3.1
same,fold induction at 0.1 µM,"[9]; read-out: Xl.14584 (similar to gastrula-specific protein kinase) fold induction, Microarray",2.9
same,fold induction at 0.1 µM,"[9]; read-out: Xl.14954 (similar to voltage-gated potassium channel subunit MiRP4.1) fold induction, Microarray",3.1
same,fold induction at 0.1 µM,"[9]; read-out: Xl.14954 fold induction, Microarray",2.1
same,fold induction at 0.1 µM,"[9]; read-out: Xl.25142 fold induction, Microarray",2.1
same,fold induction at 0.1 µM,"[9]; read-out: Xl.7783 fold induction, Microarray",5.9
same,fold induction,[10],455
same,fold induction,[11],412
same,"Hyaluronidase 2 (Xl.6247/Xl.16152) fold induction, qRT-PCR",[12],2.7 fold
same,"Hypothetical protein MCG81225 (similar to Zn-finger protein 410; Xl.16594) fold induction, qRT-PCR",[12],3.5 fold
same,"KCNE5.1: voltage-gated potassium channel subunit MiRP4.1 (Xl.16370) fold induction, qRT-PCR",[12],1.6 fold
same,"MGC52735:similar to gap-jct protein alpha-7 (Xl.3337) fold induction, qRT-PCR",[12],304 fold
same,"Peripheral Myelin protein 22 (Xl.11939/Xl.14729) fold induction, qRT-PCR",[12],1.0 fold
same,"SYNE 1 (Xl. 14119) fold induction, qRT-PCR",[12],106 fold
same,"Xl.13754 (similar to C219-reactive peptide) fold induction, qRT-PCR",[12],4.6 fold
same,"Xl.14584 (similar to gastrula-specific protein kinase) fold induction, qRT-PCR",[12],10.6 fold
same,"Xl.25142 fold induction, qRT-PCR",[12],1.8 fold
same,"Xl.7783 fold induction, qRT-PCR",[12],4.3 fold
same,"Xl.14954 (similar to voltage-gated potassium channel subunit MiRP4.1) fold induction, qRT-PCR",[12],9.5 fold
same,"Xl.14954 fold induction, qRT-PCR",[12],1.9 fold
"Clc1cc2c(cc1Cl)Oc1cc(Cl)c(Cl)cc1O2 [TCDD, 2,3,7,8-tetrachlorodibenzo-p-dioxin]",EC50 at 3 h,[2],10.5 ± 3.17 nM
same,EC50 at 24 h,[2],≥ 95 nM
same,rise of induced CYP1A activity with 24 hours versus 3 hour exposure,[3],more than 20 fold
same,EC50 at 3 h,[4],~0.06 nM
same,EC50,[5],0.05 ± 0.02 nM
same,EC50 at 3 h,[13],0.03 ± 0.01 nM
same,EC50 at 24 h,[13],0.01 ± 0.002 nM
same,maximum EROD activity in Hepa1c1c7 cells relative to XLK-WG cells,[6],~ 40 fold
same,maximum EROD activity induced,[6]; Hepa1c1c7 cells,13.41 ± 4.61 pmol • mg protein^−1 • min^−1
same,"fold induction at 3 h, 0.1 µM",[7],1.7
same,"fold induction at 3 h, 0.1 µM",[8],6.7
same,Genes altered ≥ 2-fold: Induced,"[9]; XLK-WG cells, 100 nM",3
same,Genes altered ≥ 2-fold: Repressed,"[9]; XLK-WG cells, 100 nM",1
same,Genes altered (p ≤ 0.01): Induced,"[9]; XLK-WG cells, 100 nM",31
same,Genes altered (p ≤ 0.01): Repressed,"[9]; XLK-WG cells, 100 nM",12
same,fold induction at 0.1 µM,[9]; [15],1.3
same,"fold induction at 3 h, 100 nM",[10],427
same,"fold induction at 3 h, 100 nM",[11],320
same,"Hyaluronidase 2 (Xl.6247/Xl.16152) fold induction, qRT-PCR",[12],1.6 fold
same,"Hypothetical protein MCG81225 (similar to Zn-finger protein 410; Xl.16594) fold induction, qRT-PCR",[12],3.2 fold
same,"KCNE5.1: voltage-gated potassium channel subunit MiRP4.1 (Xl.16370) fold induction, qRT-PCR",[12],2.0 fold
same,"MGC52735:similar to gap-jct protein alpha-7 (Xl.3337) fold induction, qRT-PCR",[12],69.1 fold
same,"MGC85390 (Xl.23887; similar to RAB 40B, RAS oncogene family) fold induction, qRT-PCR",[12],2.0 fold
same,"Peripheral Myelin protein 22 (Xl.11939/Xl.14729) fold induction, qRT-PCR",[12],1.1 fold
same,"SYNE 1 (Xl. 14119) fold induction, qRT-PCR",[12],8.4 fold
same,"Xl.13754 (similar to C219-reactive peptide) fold induction, qRT-PCR",[12],2.2 fold
same,"Xl.14584 (similar to gastrula-specific protein kinase) fold induction, qRT-PCR",[12],10.1 fold
same,"Xl.25142 fold induction, qRT-PCR",[12],0.9 fold
same,"Xl.7783 fold induction, qRT-PCR",[12],2.0 fold
same,"Xl.14954 (similar to voltage-gated potassium channel subunit MiRP4.1) fold induction, qRT-PCR",[12],6.6 fold
same,"Xl.14954 fold induction, qRT-PCR",[12],3.0 fold
same,"CYP1A6 and CYP1A7 mRNA expression, semi-quantitative RT-PCR",[14],up regulation of CYP1A6 and CYP1A7 mRNAs
